In brackets after ≈: the same amount, converted by molar mass.
Tests used:
Pseudomonas aeruginosa [1] = experiment: Antibacterial activity against Pseudomonas aeruginosa NCTC 6749 assessed as bacterial growth inhibition measured after 18 hrs by two-fold serial microdilution method; format: functional
Procedure, shortened: (§1)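 Two-fold serial broth microdilution in MH II medium following modified CLSI procedures. Compounds were dissolved in DMSO and diluted in medium to at most 1% solvent, tested from 0.03125 to 512 μg/ml. Final inoculum 10^6 CFU/ml. MIC was taken as the lowest concentration with no visible growth after 18 h at 35 °C.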

[2] = test system: Mycobacterium tuberculosis; experiment: Antitubercular activity against Mycobacterium tuberculosis H37Rv ATCC 25618 assessed as inhibition of microbial growth incubated for 1 week by MABA method; format: functional; details: H37Rv ATCC 25618, 168 h, time 1 weeks
Procedure, shortened: (§2)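 Microplate Alamar Blue assay in Middlebrook 7H9 broth with 10% OADC. Inoculum from fresh LJ culture was adjusted to McFarland 1 and diluted 1:20. DMSO stocks were two-fold serially diluted to final 0.125–512 µg/ml, with growth and sterile controls. Plates ran 1 week at 37 °C, then Alamar blue was added for 24 h. MIC is the lowest concentration preventing the blue-to-pink change.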

[3] = test system: Staphylococcus epidermidis; experiment: Antibacterial activity against Staphylococcus epidermidis ATCC 35984/RP62A assessed as bacterial growth inhibition measured after 18 hrs by two-fold serial microdilution method; format: functional; procedure, shortened: as §1
V79 [4] = experiment: Cytotoxicity against Chinese Hamster V79 cells assessed as reduction in cell viability measured after 72 hrs by MTT assay; format: cell-based; details: Cricetulus griseus, V79, 72 h
Procedure, shortened: (§3)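 MTT viability assay on cells grown in DMEM with 10% heat-inactivated FBS, penicillin/streptomycin and 20 mM HEPES at 37 °C/5% CO2. Cells were seeded at 1×10^4 per well and allowed to adhere for 24 h, then the medium was refreshed. Compounds were added at 20–140 μM for 72 h at 37 °C, followed by MTT (0.5 mg/mL in serum-free medium) for 4 h. Untreated cells served as control. IC50 is the concentration giving 50% growth inhibition versus control.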

HaCaT [5] = experiment: Cytotoxicity against human HaCaT cells assessed as reduction in cell viability at 100 uM measured after 72 hrs by MTT assay; format: cell-based; procedure, shortened: as §3
Mycobacterium xenopi = experiment: Antibacterial activity against Mycobacterium xenopi assessed as inhibition of microbial growth incubated for 1 week by MABA method; format: functional; details: 168 h, time 1 weeks
Procedure, shortened: (§4)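 Microplate Alamar Blue assay using two-fold serial microdilution in Middlebrook 7H9 broth with 10% OADC, compounds 0.125–512 µg/ml from DMSO stocks. Inoculum came from fresh LJ culture, was adjusted to McFarland 1 and diluted 1:20. Plates were incubated 1 week at 37 °C, Alamar blue was added and plates were re-incubated 24 h. MIC was the lowest concentration preventing the blue-to-pink change. Each plate carried growth and sterile controls.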

[6] = test system: Staphylococcus epidermidis; experiment: Antibacterial activity against Staphylococcus epidermidis ATCC 1457 assessed as bacterial growth inhibition measured after 18 hrs by two-fold serial microdilution method; format: functional; procedure, shortened: as §1
[7] = test system: Mycolicibacterium fortuitum; experiment: Antibacterial activity against Mycobacterium fortuitum assessed as inhibition of microbial growth incubated for 1 week by MABA method; format: functional; details: 168 h, time 1 weeks; procedure, shortened: as §4
Staphylococcus aureus [8] = experiment: Antibacterial activity against Staphylococcus aureus ATCC 6538 assessed as bacterial growth inhibition measured after 18 hrs by two-fold serial microdilution method; format: functional; procedure, shortened: as §1
Escherichia coli = experiment: Antibacterial activity against Escherichia coli ATCC 25922 assessed as bacterial growth inhibition measured after 18 hrs by two-fold serial microdilution method; format: functional; procedure, shortened: as §1
V79 [9] = experiment: Cytotoxicity against Chinese Hamster V79 cells assessed as reduction in cell viability at 100 uM measured after 72 hrs by MTT assay; format: cell-based, Cricetulus griseus; details: v79, 72 h; procedure, shortened: as §3
Mycobacterium kansasii = experiment: Antibacterial activity against Mycobacterium kansasii assessed as inhibition of microbial growth incubated for 1 week by MABA method; format: functional; details: 168 h, time 1 weeks; procedure, shortened: as §4
[10] = test system: Mycobacterium intracellulare; experiment: Antimycobacterial activity against Mycobacterium intracellulare assessed as inhibition of microbial growth incubated for 1 week by MABA method; format: functional; details: 168 h, time 1 weeks; procedure, shortened: as §4
[11] = test system: Staphylococcus epidermidis; experiment: Antibacterial activity against Staphylococcus epidermidis ATCC 12228 assessed as bacterial growth inhibition measured after 18 hrs by two-fold serial microdilution method; format: functional; procedure, shortened: as §1
Proteus vulgaris = experiment: Antibacterial activity against Proteus vulgaris NCTC 4635 assessed as bacterial growth inhibition measured after 18 hrs by two-fold serial microdilution method; format: functional; procedure, shortened: as §1
Staphylococcus aureus [12] = experiment: Antibacterial activity against Staphylococcus aureus NCTC 4163 assessed as bacterial growth inhibition measured after 18 hrs by two-fold serial microdilution method; format: functional; procedure, shortened: as §1
[13] = test system: Mycobacterium scrofulaceum; experiment: Antibacterial activity against Mycobacterium scrofulaceum assessed as inhibition of microbial growth incubated for 1 week by MABA method; format: functional; details: 168 h, time 1 weeks; procedure, shortened: as §4
Pseudomonas aeruginosa [14] = experiment: Antibacterial activity against Pseudomonas aeruginosa PAO1 assessed as bacterial growth inhibition measured after 18 hrs by two-fold serial microdilution method; format: functional; procedure, shortened: as §1
Klebsiella pneumoniae = experiment: Antibacterial activity against Klebsiella pneumoniae ATCC 10031 assessed as bacterial growth inhibition measured after 18 hrs by two-fold serial microdilution method; format: functional; procedure, shortened: as §1
Mycobacterium avium = experiment: Antimycobacterial activity against Mycobacterium avium assessed as inhibition of microbial growth incubated for 1 week by MABA method; format: functional; details: 168 h, time 1 weeks; procedure, shortened: as §2
HaCaT [15] = experiment: Cytotoxicity against human HaCaT cells assessed as reduction in cell viability measured after 72 hrs by MTT assay; format: cell-based; procedure, shortened: as §3
[16] = test system: Mycobacterium tuberculosis; experiment: Antitubercular activity against Mycobacterium tuberculosis Spec.192 assessed as inhibition of microbial growth incubated for 1 week by MABA method; format: functional; details: Mycobacterium tuberculosis, 192, 168 h; time 1 weeks; procedure, shortened: as §2

| Structure (SMILES) | MIC (Pseudomonas aeruginosa [1]) | MIC [2] | MIC [3] | IC50 (V79 [4]) | Activity (HaCaT [5]) | MIC (Mycobacterium xenopi) | MIC [6] | MIC [7] | MIC (Staphylococcus aureus [8]) | MIC (Escherichia coli) | Activity (V79 [9]) | MIC (Mycobacterium kansasii) | MIC [10] | MIC [11] | MIC (Proteus vulgaris) | MIC (Staphylococcus aureus [12]) | MIC (Pseudomonas aeruginosa [14]) | MIC (Klebsiella pneumoniae) | IC50 (HaCaT [15]) | MIC [16] | other results |
| --- | --- | --- | --- | --- | --- | --- | --- | --- | --- | --- | --- | --- | --- | --- | --- | --- | --- | --- | --- | --- | --- |
| COc1ccc(-n2nnnc2Nc2ccccc2Br)cc1 | > 256 µg/mL | 64 µg/mL | 256 µg/mL (≈ 739 µM) | 239 µM | Non-Toxic | 512 µg/mL | 256 µg/mL (≈ 739 µM) | 256 µg/mL | 256 µg/mL (≈ 739 µM) | > 256 µg/mL | Non-Toxic | 512 µg/mL | 128 µg/mL | 128 µg/mL (≈ 370 µM) | > 256 µg/mL | 256 µg/mL (≈ 739 µM) | > 256 µg/mL | > 256 µg/mL | 137 µM | 64 µg/mL | MIC [13]: 256 µg/mL; MIC (Mycobacterium avium): 256 µg/mL |
| COc1ccc(-n2nnnc2Nc2ccccc2F)cc1 | > 256 µg/mL | 16 µg/mL | > 256 µg/mL | 115 µM | Non-Toxic |  | > 256 µg/mL |  | > 256 µg/mL | > 256 µg/mL | Non-Toxic |  |  | > 256 µg/mL | > 256 µg/mL | > 256 µg/mL | > 256 µg/mL | > 256 µg/mL | 111 µM | 16 µg/mL |  |
| COc1ccc(-n2nnnc2Nc2cccc(Cl)c2)cc1 | > 256 µg/mL | 32 µg/mL | > 256 µg/mL | 243 µM | Non-Toxic | > 512 µg/mL | > 256 µg/mL | 256 µg/mL | > 256 µg/mL | > 256 µg/mL | Non-Toxic | 512 µg/mL | 128 µg/mL | > 256 µg/mL | > 256 µg/mL | > 256 µg/mL | > 256 µg/mL | > 256 µg/mL | 141 µM | 32 µg/mL | MIC [13]: 512 µg/mL; MIC (Mycobacterium avium): 256 µg/mL |
| COc1ccc(-n2nnnc2Nc2ccccc2Cl)cc1 | > 256 µg/mL | 8 µg/mL | 256 µg/mL (≈ 848 µM) | 246 µM | Non-Toxic | 512 µg/mL | 64 µg/mL (≈ 212 µM) | 256 µg/mL | 32 µg/mL (≈ 106 µM) | > 256 µg/mL | Non-Toxic | 512 µg/mL | 128 µg/mL | 128 µg/mL (≈ 424 µM) | 64 µg/mL (≈ 212 µM) | 32 µg/mL (≈ 106 µM) | > 256 µg/mL | > 256 µg/mL | 134 µM | 8 µg/mL | MIC [13]: 32 µg/mL; MIC (Mycobacterium avium): 128 µg/mL |
| COc1ccc(-n2nnnc2Nc2ccc(Cl)cc2)cc1 | > 256 µg/mL | 16 µg/mL | 128 µg/mL (≈ 424 µM) | 245 µM | Non-Toxic | 512 µg/mL | 128 µg/mL (≈ 424 µM) | > 512 µg/mL | 128 µg/mL (≈ 424 µM) | > 256 µg/mL | Non-Toxic | > 512 µg/mL | 32 µg/mL | 64 µg/mL (≈ 212 µM) | 128 µg/mL (≈ 424 µM) | 128 µg/mL (≈ 424 µM) | > 256 µg/mL | > 256 µg/mL | 143 µM | 16 µg/mL | MIC [13]: > 512 µg/mL; MIC (Mycobacterium avium): > 512 µg/mL |
| COc1ccc(Nc2nnnn2-c2ccccc2F)cc1 | 256 µg/mL (≈ 897 µM) | 16 µg/mL | 64 µg/mL (≈ 224 µM) | 212 µM | Non-Toxic | 128 µg/mL | 64 µg/mL (≈ 224 µM) | 256 µg/mL | 64 µg/mL (≈ 224 µM) | 256 µg/mL (≈ 897 µM) | Non-Toxic | 256 µg/mL | 128 µg/mL | 64 µg/mL (≈ 224 µM) | 256 µg/mL (≈ 897 µM) | 64 µg/mL (≈ 224 µM) | 256 µg/mL (≈ 897 µM) | 256 µg/mL (≈ 897 µM) | 122 µM | 16 µg/mL | MIC [13]: 32 µg/mL; MIC (Mycobacterium avium): 256 µg/mL |
| COc1ccc(-n2nnnc2Nc2ccc(F)cc2)cc1 | 128 µg/mL (≈ 449 µM) | 32 µg/mL | 128 µg/mL (≈ 449 µM) | 236 µM | Non-Toxic | > 512 µg/mL | 128 µg/mL (≈ 449 µM) | 512 µg/mL | 128 µg/mL (≈ 449 µM) | > 256 µg/mL | Non-Toxic | 512 µg/mL | 16 µg/mL | 64 µg/mL (≈ 224 µM) | 128 µg/mL (≈ 449 µM) | 128 µg/mL (≈ 449 µM) | > 256 µg/mL | > 256 µg/mL | 155 µM | 32 µg/mL | MIC [13]: 32 µg/mL; MIC (Mycobacterium avium): 256 µg/mL |
| O=C(O)c1cn(C2CC2)c2cc(N3CCNCC3)c(F)cc2c1=O [CIPROFLOXACIN] |  |  | 0.0625 µg/mL (≈ 0.189 µM) |  |  |  | 0.125 µg/mL (≈ 0.377 µM) |  |  | < 0.0625 µg/mL |  |  |  | 0.125 µg/mL (≈ 0.377 µM) | < 0.0625 µg/mL |  |  | < 0.0625 µg/mL |  |  |  |
| COc1cccc2c1C(=O)c1c(O)c3c(c(O)c1C2=O)C[C@@](O)(C(=O)CO)C[C@@H]3O[C@H]1C[C@H](N)[C@H](O)[C@H](C)O1 [DOXORUBICIN] |  |  |  | 2.21 µM |  |  |  |  |  |  |  |  |  |  |  |  |  |  | 0.23 µM |  |  |

Reference: ChEMBL document CHEMBL4680121, “Development of (4-methoxyphenyl)-1H-tetrazol-5-amine regioisomers as a new class of selective antitubercular agents” (Eur J Med Chem, 2020)
